Results of several laboratories.
Protocols differ between the studies behind these lines.
pH: 7.4

SMILES	test	system	setting	logD
N=C(CC(O)c1cc2c(F)cc(F)cc2c2cc(C(F)(F)F)ccc12)Nc1ccc(F)c(F)c1 (stereo not shown)				4.96
Cn1cc(Nc2ncnc3ccc(-c4cccc(N5CCOCC5)c4)cc23)cn1	shake flask	aqueous buffer		3.7
Cn1cc2c(C(=O)O)ccc(NS(=O)(=O)c3ccc(Cl)c(Cl)c3)c2n1	shake flask	aqueous buffer		0.5
Cc1nc(Nc2ncnc3ccc(-c4cccc(N5CCOCC5)c4)cc23)oc1C	shake flask	aqueous buffer		4.3
CCOCC(=O)N1CCC[C@H](C(=O)NCc2nc(-c3ccc(C)nc3)cs2)C1	shake flask	aqueous buffer		1.4
CNS(=O)(=O)c1ccc(Nc2ncc(C(F)(F)F)c(N3CCC(C)(O)CC3)n2)c(C)c1	shake flask	aqueous buffer	1 h	3.8
COc1cnc(Nc2cnnc3ccc(-c4ccc(N5CCN(C)CC5)cc4)cc23)nc1	shake flask	aqueous buffer		3.2
CNS(=O)(=O)c1ccc(Nc2ncc(C(F)(F)F)c([C@H]3CC[C@@](C)(O)CC3)n2)c(C)c1	shake flask	aqueous buffer	1 h	4
CN1CCN(c2cccc(-c3ccc4ncnc(Nc5ccc(Cl)c(C(F)(F)F)c5)c4c3)c2)CC1	shake flask	aqueous buffer		> 4.3
C=C1C[C@@]23CC[C@H]4[C@@](C)(CCC[C@@]4(C)C(=O)O[C@@H]4O[C@H](CO)[C@@H](O)[C@H](O)[C@H]4O)[C@@H]2CC[C@]1(O[C@@H]1O[C@H](CO)[C@@H](O)[C@H](O)[C@H]1O)C3	shake flask	aqueous buffer		-1.45
O=C(NCc1nc(-c2ccc(C(F)(F)F)cc2)cs1)[C@H]1CCCN(C(=O)CO[C@H]2CCCNC2)C1	shake flask	aqueous buffer		0.81
C=CC(=O)N1CC2(CCN(c3nc4c(c(-c5c(C)ccc6[nH]ncc56)c3C#N)COC(C)(C)C4)C2)C1				2.8
N#Cc1ccc(-c2csc(CNC(=O)[C@H]3CCCN(C(=O)COCCF)C3)n2)cc1	shake flask	aqueous buffer		1.6
CN1CCN(c2cccc(-c3ccc4ncnc(Nc5ccc([N+](=O)[O-])c(C(F)(F)F)c5)c4c3)c2)CC1	shake flask	aqueous buffer		> 3.9
COCC(=O)N1CCC[C@H](C(=O)NCc2nc(-c3ccc(C#N)cc3)cs2)C1	shake flask	aqueous buffer		1.5
Cc1ccc(Nc2cnnc3ccc(-c4ccc(N5CCN(C)CC5)cc4)cc23)cn1	shake flask	aqueous buffer		3.5
CN(c1ncco1)c1ncnc2ccc(-c3cccc(N4CCOCC4)c3)cc12	shake flask	aqueous buffer		2.1
Cn1cc2c(C(=O)O)ccc(NS(=O)(=O)c3ccc(OCC4CCC4)c(Cl)c3)c2n1	shake flask	aqueous buffer		2
C=CC(=O)N1CC2(CCN(c3nc4c(c(-c5c(C)ccc6[nH]ncc56)c3C#N)CCC(C)(C)C4)C2)C1				4.3
CC(C)NCCOCC(=O)N1CCC[C@H](C(=O)NCc2nc(-c3ccc(C(F)(F)F)cc3)cs2)C1	shake flask	aqueous buffer		1.5
c1cc(-c2ccc3ncnc(Nc4ncco4)c3c2)nc(N2CCOCC2)n1	shake flask	aqueous buffer		3.4
O=C(O)c1ccc(NS(=O)(=O)c2ccc(Cl)c(Cl)c2)cc1F	shake flask	aqueous buffer		-0.2
C=CC(=O)N1CC2(CCN(c3nc4c(c(-c5cc(O)cc6ccccc56)c3C#N)COC(C)(C)C4)C2)C1				4.3
N#Cc1ccc(-c2csc(CNC(=O)[C@H]3CCCN(C(=O)CCN)C3)n2)cc1	shake flask	aqueous buffer		-0.69
C[C@@H]1CN(c2cccc(-c3ccc4ncnc(Nc5ncco5)c4c3)c2)C[C@H](C)O1	shake flask	aqueous buffer		> 3.6
C=CC(=O)N1CC2(CCN(c3nc4c(c(-c5cc(O)cc6ccccc56)c3Cl)COC(C)(C)C4)C2)C1				4.9
O=C(O)c1ccc(NS(=O)(=O)c2ccc(Cl)c(Cl)c2)c2ncccc12	shake flask	aqueous buffer		0.9
CN1CCC(Nc2ncnc3ccc(-c4cccc(N5CCOCC5)c4)cc23)CC1	shake flask	aqueous buffer		2.5
